OX1R antag-1 = human HCRTR1 antagonism; CHO/OX1R cells, Fluo-8 calcium fluorescence, orexin A; inhibition, % at 5 µM; 330,000 compounds, 0.43% hits;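 active = inhibition above its plate's threshold, mean inhibition of all tested compounds on the plate plus 3 SD, cut at about 37% in these data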;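 note: 0% = orexin A challenge wells and 100% = SB-334867-A antagonist wells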
Target sequence (O43613 whole entry, looked up): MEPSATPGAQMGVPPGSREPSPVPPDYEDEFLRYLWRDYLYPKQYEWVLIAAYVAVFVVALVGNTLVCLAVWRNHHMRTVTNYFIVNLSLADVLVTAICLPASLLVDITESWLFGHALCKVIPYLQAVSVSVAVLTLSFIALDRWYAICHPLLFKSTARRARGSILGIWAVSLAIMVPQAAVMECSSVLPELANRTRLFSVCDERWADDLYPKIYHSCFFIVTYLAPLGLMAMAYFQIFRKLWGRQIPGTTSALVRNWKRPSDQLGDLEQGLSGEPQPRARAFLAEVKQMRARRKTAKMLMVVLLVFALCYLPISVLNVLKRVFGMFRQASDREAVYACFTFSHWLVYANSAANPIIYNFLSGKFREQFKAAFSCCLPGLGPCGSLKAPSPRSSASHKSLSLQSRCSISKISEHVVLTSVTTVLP
TAAR1 antag = antagonists of human TAAR1 | Q96RJ0 | CHO RD-HGA16 TAAR1, Fluo-8 calcium fluorescence, antagonist | inhibition, % at 3 µM | 360,000 compounds, 1.5% hits | AID 624466;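 active = inhibition above a per-plate cutoff, the mean inhibition of test compounds on that plate plus 3 SD, cut at about 49% in these data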;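 note: 0% = DMSO plus EC80 beta-PEA response and 100% = DMSO alone without agonist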
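Test system: CHO RD-HGA16 cells bearing hTAAR1 | Reagent: β-PEA, EC80 | Compound dosing: 3 µM, single point | Schedule: Dye loading 75 min at 37 °C, then 30 min room temperature | Signal: Calcium fluorescence with Fluo-8 | Evaluation: Percent inhibition of PEA-evoked calcium signal, max/basal emission ratio | Control set: DMSO-only wells and EC80 β-PEA-stimulated wells | Repeats: Singlicate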
CHO parental Ca = signal in parental CHO cells, OX1R antagonist counter-screen | 330,000 compounds, 0.63% hits | parental CHO-K1, ATP-induced calcium, Fluo-8 fluorescence | inhibition, % at 5.6 µM;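 active = inhibition above that plate's mean sample inhibition plus 3 SD, cut at about 26% in these data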;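 note: 0% = ATP-challenged DMSO wells and 100% = DMSO wells without ATP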
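Assay system – parental CHO cells · Reagent – ATP stimulus · Detection – intracellular calcium via Fluo-8 no-wash fluorescent dye · Evaluation – percent inhibition of ATP-evoked calcium rise, normalized to controls · Controls – ATP wells versus no-ATP DMSO wells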
GPR7 antag = human neuropeptides B/W receptor 1 antagonism; P48145; GPR7-expressing cells, fluorescence antagonist assay; inhibition, % at 4.4 µM; 290,000 compounds, 1.1% hits; in the data active = inhibition above about 16%, passing the limit was not always enough;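 note: cells stimulated with the agonist NPW; 0% = agonist with vehicle and 100% = vehicle without agonist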
OX1R antag-2 = OX1R (human) antagonism. 330,000 compounds, 1.8% hits. inhibition, % at 6.6 µM. OX1R-expressing cells, FRET antagonist read-out; in the data active = inhibition mostly above about 38%, no sharp cut-off; inactive = mostly below about 40%;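 note: 0% = agonist challenge alone and 100% = reference antagonist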
TAAR1 ag = human TAAR1 agonism | CHO RD-HGA16 TAAR1, Fluo-8 calcium fluorescence; vehicle wells 0%, saturating PEA agonist 100% | activation, % at 3 µM | 360,000 compounds, 0.99% hits;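 active = activation above the mean activation of all test compounds in the run plus 3 SD, cut at about 38% in these data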
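Test system: RD-HGA16 (CHO) cells co-expressing Gα16 and hTAAR1 | Doses: Single dose, 3 µM | Schedule: 17-24 h seeding, 75 min 37 °C dye, 30 min RT | Evaluation: % activation from peak over basal fluorescence ratio, DMSO-to-PEA scaled | Technique: Kinetic Fluo-8 calcium fluorescence | Benchmarks: Low control DMSO, high control PEA (EC100)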
* hit, by the source's call; ! = not active in a repeat. Hits are enriched below; roughly 4.6% of the tested compounds scored in any of these assays.

O=c1c2ccccc2sn1-c1nccs1 was read as TAAR1 antag 35, GPR7 antag -3 and TAAR1 ag 47*.
Screening CN(CCOc1ccccc1)C(=O)c1cc([N+](=O)[O-])cc([N+](=O)[O-])c1 returned OX1R antag-1 -13, TAAR1 antag 8, CHO parental Ca -9, GPR7 antag 2, OX1R antag-2 38* and TAAR1 ag 10.
`COc1cccc(Nc2nnc(SCC(=O)Nc3sccc3C(N)=O)s2)c1` gave OX1R antag-1 15, TAAR1 antag 68*, CHO parental Ca 1, GPR7 antag 12, OX1R antag-2 63 and TAAR1 ag 12.
`COc1ccccc1CN1CC(C(=O)NCc2nccn2C)CCC1=O` (stereo unspecified) gave OX1R antag-1 -13, TAAR1 antag -15, CHO parental Ca 10, GPR7 antag 6, OX1R antag-2 4 and TAAR1 ag 1.
`O=C(NCc1ccco1)c1cc(-c2ccccc2)on1` gave OX1R antag-1 -8, TAAR1 antag 3, CHO parental Ca 2, GPR7 antag 0, OX1R antag-2 5 and TAAR1 ag 10.
`O=C(Nc1ccc(Cl)c(Cl)c1)Nc1ccc(Br)cc1F` gave OX1R antag-1 32, TAAR1 antag -20, CHO parental Ca 36*, GPR7 antag -3, OX1R antag-2 50 and TAAR1 ag 16.
`Cc1ccc(S(=O)(=O)Cc2cc(F)c([N+](=O)[O-])cc2[N+](=O)[O-])cc1` gave OX1R antag-1 60*, CHO parental Ca 57*, GPR7 antag 30* and OX1R antag-2 41*.
For O=C(O)c1cccc(NC(=S)NC(NC(=O)c2cccc([N+](=O)[O-])c2)C(Cl)(Cl)Cl)c1 (stereo unspecified) the results were OX1R antag-1 -19, TAAR1 antag -35, CHO parental Ca -11, GPR7 antag -18, OX1R antag-2 20 and TAAR1 ag -2.
`Cc1cnc(C)c(Nc2nc(C(N)Cc3ccc(C(F)(F)F)cc3)cs2)n1` (stereo unspecified) gave TAAR1 antag -7 and TAAR1 ag 26.
COc1cccc(/C=N/NC(=O)Cn2nc(C)c([N+](=O)[O-])c2C)c1O was read as OX1R antag-1 -25, TAAR1 antag -17, CHO parental Ca -6, GPR7 antag 2, OX1R antag-2 18 and TAAR1 ag 1.
For COc1ccc(-c2ccc(C(=O)NCc3ccc(N(C)C)cc3)c3occc23)c(C)c1 the results were TAAR1 antag 13 and TAAR1 ag 2.
Screening CCCCCCC[C@@H](C/C=C/CCC(=O)N(C)C/C(=C/Cl)C/C(=C\C(=O)N1C[C@H](O)CC1=O)OC)OC returned OX1R antag-1 2, TAAR1 antag 50*, CHO parental Ca 41*, OX1R antag-2 13 and TAAR1 ag 5.
CCNC(=O)C1CCCN(C(=O)c2ccc(C#N)cc2)CC1 (stereo unspecified) was read as TAAR1 antag -20 and TAAR1 ag 8.
For CCC(C)Sc1cccc(-c2nc3cc(C)ccn3c2NCc2ccccc2)c1 (stereo unspecified) the results were OX1R antag-1 20, TAAR1 antag 77*!, CHO parental Ca 17, OX1R antag-2 34 and TAAR1 ag 6.
`CC1=C/C(=N\OS(=O)(=O)c2ccccc2)C(C)=CC1=O` gave OX1R antag-1 93*, CHO parental Ca 82*, GPR7 antag 73* and OX1R antag-2 102*.
For Cc1nnc(NC(=O)CSc2nnc(CNC(=O)c3ccccc3F)n2C(C)C)s1 the results were TAAR1 antag 5 and TAAR1 ag 1.
Screening O=C(Nc1nccs1)c1ccc2ccccc2n1 returned OX1R antag-1 -6, TAAR1 antag 10, CHO parental Ca -14, GPR7 antag -2, OX1R antag-2 71* and TAAR1 ag 1.
`COC(=O)c1csc(C2OC(CO)C(O)C2O)n1` (stereo unspecified) gave TAAR1 antag -6 and TAAR1 ag 2.

Screening data: PubChem BioAssay, The Scripps Research Institute Molecular Screening Center
